PAX8 reporter = lowers PAX8-driven luciferase in RMG-I cells | RMG-I TPO-luciferase reporter, SteadyGlo, 24 h | inhibition, % at 12.6 µM | hit rate 1.2% among 360,000 | AID 652154;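 active means mean replicate inhibition at least 60% with every replicate also reaching 60%; inconclusive means only one of the two criteria is met; inactive means mean below 60% and not all replicates reaching 60%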;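 further: luciferase light reporting Pax8 driven TPO promoter activity; plate controls were median of neutral control wells for no effect and mitoxantrone controls for full effect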
Arrestin-AP2 inh = inhibitors of human beta-arrestin and AP2 interaction. inhibition, % at 10 µM. FITC-arrestin peptide / GST-AP2 beads, flow cytometry; AP2 beta2 appendage carries R879A mutation. hit rate 0.31% among 340,000. AID 504490;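 active means inhibition above a set limit, near 3 SD of compounds lacking own fluorescence, cut at about 54% in these data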;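 further: plate controls were DMSO wells for no effect and 5 µM unlabelled arrestin peptide for full effect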
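System: GST-AP2 R879A glutathione beads; medium: PBS, Tween 20 0.05%, BSA 0.1%; reagent: fluorescein-tagged arrestin peptide at 50 nM final; schedule: pre-incubation 12 min, peptide binding 1 h, room temperature; detection: flow cytometry, FL1 (488/535 nm); read-out: inhibition as reduced fluorescein signal on beads, percent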
N-glyco inh = N-linked glycosylation inhibition; D54 ERlucT glycosylation luciferase reporter, 24 h; percent of 100 nM tunicamycin response; reporter increase, % at 12.5 µM; hit rate 0.23% among 360,000;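 active means mean luciferase reporter signal, scaled so untreated is 0 and the glycosylation-blocking control 100, at or above a set limit in every replicate; inconclusive means mean reaches the limit but not every replicate does; inactive means mean below the limit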;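 further: luciferase carries N-glycosylation sites so blocking glycosylation raises the light; 0% = median of neutral control wells and 100% = median of 100 nM tunicamycin wells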
PfHsp90 yeast 2 = reduces growth (ATP signal) of yeast expressing P. falciparum Hsp90. S. cerevisiae expressing PfHsp90, BacTiter-Glo ATP, 48 h; yeast lacking PDR1 and PDR3 efflux regulators. inhibition, % at 9.4 µM. hit rate 0.32% among 310,000;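 active means every replicate shows inhibition above about 80%, whatever the replicate mean, limit read from the data; inconclusive means mean inhibition reaches the set limit but some replicate falls short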;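 further: 0% = DMSO neutral controls and 100% = 20 µM radicicol positive controls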
Env fusion inh = HIV envelope-mediated fusion inhibition; HeLa-JRFL Env/CEM21 cell fusion, luciferase; inhibition, % at 12.3 µM; hit rate 1.1% among 360,000;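 active means mean replicate inhibition score of at least 50 and every replicate individually at or above 50; inconclusive means only one of the two criteria met; inactive means mean below 50 and not all replicates reaching 50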;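 further: 0% = plate neutral controls and 100% = maraviroc near 300 nM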
Rtt109 Vps75 = C. albicans Rtt109 histone acetyltransferase inhibition | inhibition, % at 34.9 µM | purified Rtt109/Vps75, ThioGlo CoA-SH fluorescence, 4 h | hit rate 0.16% among 330,000 | AID 540336 | Q5AAJ8;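 active means inhibition of at least 50% in every replicate; inconclusive means best replicate reaches 50% inhibition but some replicates fall short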
Target sequence (Q5AAJ8 whole entry, looked up): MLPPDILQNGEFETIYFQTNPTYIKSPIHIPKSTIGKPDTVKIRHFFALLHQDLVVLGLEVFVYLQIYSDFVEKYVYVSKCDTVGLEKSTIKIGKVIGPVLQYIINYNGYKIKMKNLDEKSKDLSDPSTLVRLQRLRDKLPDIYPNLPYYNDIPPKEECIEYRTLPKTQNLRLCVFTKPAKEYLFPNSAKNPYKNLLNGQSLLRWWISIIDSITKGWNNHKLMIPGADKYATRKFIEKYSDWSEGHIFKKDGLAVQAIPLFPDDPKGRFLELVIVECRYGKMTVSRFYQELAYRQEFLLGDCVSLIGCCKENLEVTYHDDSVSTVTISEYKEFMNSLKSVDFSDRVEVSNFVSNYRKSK
Starred values were filed as active, the others as inactive; ? = inconclusive; . = not tested or not shown; + = active, no number; [ ] = remark or other dose. The list is not random: actives were taken first. Their share in the collection is about 2.3%.

SMILES	PAX8 reporter	Arrestin-AP2 inh	N-glyco inh	PfHsp90 yeast 2	Env fusion inh	Rtt109 Vps75
O=[N+]([O-])c1ccc2c(c1)oc1ccccc12	-5	-4	2	15	-414	-1
CCCC(=O)NC(c1ccc(Cl)cc1Cl)c1ccc2cccnc2c1O (centres undefined)	80*	22	-11	40	-389	0
C[C@H]1CCCCO[C@@H](CN(C)S(=O)(=O)c2cccs2)[C@@H](C)CN([C@@H](C)CO)C(=O)c2cc(N(C)C)ccc2O1	25	.	.	.	-15[16.7 µM]	.
O=C(CSc1nc(-c2ccccc2)cc(C(F)(F)F)n1)NCc1cccs1	1	17	-4	-19	.	2
O=C(CCCNS(=O)(=O)c1ccc(F)cc1)Nc1ccc(F)cc1	-6	-3	1	10	-5	-1
Cc1cccc(S(=O)(=O)N2CCCCN3[C@H](CO)[C@@H](c4ccc(-c5cccnc5)cc4)[C@@H]3C2)c1	4	.	.	.	.	.
O=C(Nc1ccccn1)c1cccc(S(=O)(=O)N2CCCC2)c1	.	-9	2	-9	-11	-3
CN1C(=O)c2cc(NC(=O)c3cccc(Cl)c3)ccc2OC[C@H]2O[C@H](CC(=O)NC3CCCCC3)CC[C@@H]21	70*	.	.	.	28[16.7 µM]	.
COc1ccc(C2=CC3=C(Br)C(=O)C(C)(OC(=O)c4ccco4)C(=O)C3=CO2)cc1 (centres undefined)	.	-1	5	+	.	5
CN1C(=O)c2cc(NC(=O)Cc3cccs3)ccc2OC[C@H]2O[C@H](CC(=O)NCC3CC3)CC[C@@H]21	-1	.	.	.	-2[16.7 µM]	.
COc1ccc(OC)c(NC(=O)c2nc(S(=O)(=O)Cc3ccccc3)ncc2Cl)c1	53	20	-17	100*	?	-4
Cc1ccc(S(=O)(=O)CCC(=O)c2cccc([N+](=O)[O-])c2)cc1	26	43	1	.	-8	+
CCN1[C@@H]2Cn3c(ccc(-c4ccncc4)c3=O)[C@H]1[C@@H](C(=O)Nc1ccccc1)[C@@H]2CO	.	.	.	.	17[16.7 µM]	.
C/C=C/c1cnc2c(c1)C(=O)N([C@@H](C)CO)C[C@@H](C)[C@H](CN(C)C(=O)NC1CCCCC1)O2	5	.	.	.	-16[16.7 µM]	.
CC(=O)Nc1ccc(S(=O)(=O)N2CCCC2C(=O)Nc2ccc(F)cc2)cc1 (centres undefined)	-27	42	1	8	-5	-14
COc1ccc(NC(=O)Nc2ccc3c(c2)C(=O)N([C@H](C)CO)C[C@H](C)[C@H](CN(C)Cc2ccccc2)OCCCC[C@H](C)O3)cc1	19	.	.	.	74*[16.7 µM]	.
O=C(CCl)N=c1sccn1Cc1ccccc1Cl	100*	-1	0	-3	134*	-1
CC(=O)c1sc(NC(=O)CCS(=O)(=O)c2ccc(F)cc2)nc1C	77*	.	-11	.	11	.
COc1ccc(C(=O)CSc2nn3c(=O)c(C(C)(C)C)nnc3s2)cc1	.	-4	34*	11	.	2
CC[C@@]12C(=O)N(c3ccccc3)C(=O)N1[C@H](c1ccc(OC)cc1)[C@@H]1C(=O)N(C(C)(C)C)C(=O)[C@@H]12	-32	5	-2	-6	73*	1
COc1ccc(CN(C)C[C@@H]2Oc3ccc(NC(=O)CCC(F)(F)F)cc3C(=O)N([C@@H](C)CO)C[C@H]2C)cc1	3	.	.	.	.	.
CS(=O)(=O)NCCCCNc1ccc(C(F)(F)F)cc1[N+](=O)[O-]	23	54	-1	4	-9	5
C[C@@H]1CCCCO[C@H](CN(C)Cc2ccccc2)[C@@H](C)CN([C@@H](C)CO)C(=O)c2cc(NS(=O)(=O)c3ccc(Cl)cc3)ccc2O1	75*	.	.	.	30[16.7 µM]	.
CC(C)(C)OC(=O)[C@H](Cc1ccccc1)NC(=O)c1nc[nH]c1C(=O)N[C@@H](Cc1ccccc1)C(=O)OC(C)(C)C	104*	33	-1	-1	74*	8
CCOc1ccc(C2NC(=O)C(C#N)=C(S)N2c2ccc(OC)cc2)cc1OC (centres undefined)	.	0	-1	27	.	144*
C[C@@H]1CN([C@@H](C)CO)C(=O)c2cc(NC(=O)Nc3cccc4ccccc34)ccc2O[C@@H]1CN(C)Cc1ccc(C(F)(F)F)cc1	.	.	.	.	-3[16.7 µM]	.

Screens from PubChem.
